Data from ChEMBL document CHEMBL1135784, “Novel antibiotics for the treatment of gram-positive bacterial infections” (J Med Chem, 2002).
In brackets after ≈: the same amount, converted by molar mass.

Assays:
Type in all cases: functional
[1] = test system: Enterococcus faecalis; experiment: Evaluated for its antibacterial activity against Enterococcus faecalis 18513
Procedure, shortened: (§1)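 Broth microdilution in AOAC broth with 4% dextrose, with compounds at 0.125-64 µg/mL. Inoculum was a 1:50 dilution of an overnight culture. Incubation at 37 °C with 8-10% CO₂ for about 20 h. MIC read as the first concentration showing no visible growth.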

[2] = test system: Enterococcus faecium; experiment: Evaluated for its antibacterial activity against Enterococcus faecium L4001; procedure, shortened: as §1
[3] = test system: Staphylococcus epidermidis; experiment: Evaluated for its antibacteria activity against Staphylococcus epidermidis 18570
Procedure, shortened: (§2)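 Broth microdilution in AOAC broth with 4% dextrose. Compounds tested over 0.125-64 µg/mL. Wells inoculated with a 1:500 dilution of an overnight culture. Plates incubated at 37 °C under 8-10% CO₂ and read after about 20 h. MIC taken as the first concentration with no visible growth.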

[4] = test system: Streptococcus pneumoniae; experiment: Evaluated for its antibacterial activity against Streptococcus pneumoniae G9a
Procedure, shortened: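 For S. pneumoniae, microdilution used BHI broth diluted 1:10 with 10% bovine serum, and compounds at 0.125-64 µg/mL. Wells received a 1:50 dilution of an overnight culture. Plates were kept at 37 °C in 8-10% CO₂ and read after about 20 h. MIC was the lowest concentration without visible growth.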

[5] = test system: Staphylococcus aureus; experiment: Evaluated for its antibacterial activity against Staphylococcus aureus 133; procedure, shortened: as §2
[6] = test system: Streptococcus pyogenes; experiment: Evaluated for its antibacterial activity against Str. Pyogenes wacker; procedure, shortened: as §1
[7] = test system: Escherichia coli; experiment: Evaluated for its inhibitory activity against prokaryotic translation by using Escherichia coli transcription-translation assay
Procedure, shortened: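 Coupled E. coli transcription-translation system with a luciferase reporter; inhibition of bacterial translation measured by luminescence read-out.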

[8] = test system: Staphylococcus aureus; experiment: Evaluated for its antibacteria activity against Staphylococcus aureus; procedure, shortened: as §2

SMILES: CN(C(=O)C[C@@H](N)CCCN=C(N)N)C1CN=C(NC(N)=O)NC1=O (stereo not given in full)
- MIC [1]: > 16 µg/mL
- MIC [2]: 2 µg/mL (≈ 5.63 µM)
- MIC [3]: 0.25 µg/mL (≈ 0.703 µM)
- MIC [4]: 16 µg/mL (≈ 45 µM)
- MIC [5]: 0.25 µg/mL (≈ 0.703 µM)
- MIC [6]: 8 µg/mL (≈ 22.5 µM)

SMILES: CC(C)/N=C(/N)NCCC[C@H](N)CC(=O)N(C)C1CN=C(NC(N)=O)NC1=O (stereo not given in full)
- IC50 [7]: 12.5 µM
- MIC [5]: 12.5 µg/mL (≈ 31.4 µM)

SMILES: CC/N=C(/N)NCCC[C@H](N)CC(=O)N(C)C1CN=C(NC(N)=O)NC1=O (stereo not given in full)
- IC50 [7]: 12.5 µM
- MIC [5]: 6.3 µg/mL (≈ 16.4 µM)

SMILES: CC(C)C(=N)NCCC[C@H](N)CC(=O)N(C)C1CN=C(NC(N)=O)NC1=O (stereo not given in full)
- MIC [5]: 3.2 µg/mL (≈ 8.37 µM)

SMILES: CN(CCC[C@H](N)CC(=O)N(C)C1CN=C(NC(N)=O)NC1=O)C(=N)N (stereo not given in full)
- IC50 [7]: 0.06 µM
- MIC [1]: 64 µg/mL (≈ 173 µM)
- MIC [2]: 2 µg/mL (≈ 5.41 µM)
- MIC [3]: 0.12 µg/mL (≈ 0.325 µM)
- MIC [4]: 4 µg/mL (≈ 10.8 µM)
- MIC [5]: 0.025 µg/mL (≈ 0.0677 µM)
- MIC [6]: 0.5 µg/mL (≈ 1.35 µM)

SMILES: C/C(N)=N/CCC[C@H](N)CC(=O)N(C)C1CN=C(NC(N)=O)NC1=O (stereo not given in full)
- IC50 [7]: 0.1 µM
- MIC [1]: > 64 µg/mL
- MIC [2]: 16 µg/mL (≈ 45.1 µM)
- MIC [3]: 0.2 µg/mL (≈ 0.564 µM)
- MIC [8]: 0.2 µg/mL (≈ 0.564 µM)
- MIC [4]: 16 µg/mL (≈ 45.1 µM)
- MIC [5]: 0.2 µg/mL (≈ 0.564 µM)
- MIC [6]: 1 µg/mL (≈ 2.82 µM)

SMILES: C/N=C(/N)NCCC[C@H](N)CC(=O)N(C)C1CN=C(NC(N)=O)NC1=O (stereo not given in full)
- IC50 [7]: 0.5 µM
- MIC [1]: 64 µg/mL (≈ 173 µM)
- MIC [2]: 16 µg/mL (≈ 43.3 µM)
- MIC [3]: 0.13 µg/mL (≈ 0.352 µM)
- MIC [4]: 16 µg/mL (≈ 43.3 µM)
- MIC [5]: 0.8 µg/mL (≈ 2.17 µM)
- MIC [6]: 4 µg/mL (≈ 10.8 µM)

SMILES: C/N=C(/N)N(C)CCC[C@H](N)CC(=O)N(C)C1CN=C(NC(N)=O)NC1=O.Cl.Cl (stereo not given in full)
- IC50 [7]: 0.4 µM
- MIC [1]: > 64 µg/mL
- MIC [2]: 8 µg/mL
- MIC [3]: 0.5 µg/mL
- MIC [4]: 32 µg/mL
- MIC [5]: 0.4 µg/mL
- MIC [6]: 8 µg/mL
